From ChEMBL document CHEMBL1130133, “Terbenzimidazoles: influence of 2"-, 4-, and 5-substituents on cytotoxicity and relative potency as topoisomerase I poisons” (J Med Chem, 1997)

What was measured:
[1] = biological target: T1, DNA topoisomerase 1 (Homo sapiens) (UniProt P11387); assay: Topoisomerase I mediated DNA cleavage; assay type: functional
T1 sequence (whole entry): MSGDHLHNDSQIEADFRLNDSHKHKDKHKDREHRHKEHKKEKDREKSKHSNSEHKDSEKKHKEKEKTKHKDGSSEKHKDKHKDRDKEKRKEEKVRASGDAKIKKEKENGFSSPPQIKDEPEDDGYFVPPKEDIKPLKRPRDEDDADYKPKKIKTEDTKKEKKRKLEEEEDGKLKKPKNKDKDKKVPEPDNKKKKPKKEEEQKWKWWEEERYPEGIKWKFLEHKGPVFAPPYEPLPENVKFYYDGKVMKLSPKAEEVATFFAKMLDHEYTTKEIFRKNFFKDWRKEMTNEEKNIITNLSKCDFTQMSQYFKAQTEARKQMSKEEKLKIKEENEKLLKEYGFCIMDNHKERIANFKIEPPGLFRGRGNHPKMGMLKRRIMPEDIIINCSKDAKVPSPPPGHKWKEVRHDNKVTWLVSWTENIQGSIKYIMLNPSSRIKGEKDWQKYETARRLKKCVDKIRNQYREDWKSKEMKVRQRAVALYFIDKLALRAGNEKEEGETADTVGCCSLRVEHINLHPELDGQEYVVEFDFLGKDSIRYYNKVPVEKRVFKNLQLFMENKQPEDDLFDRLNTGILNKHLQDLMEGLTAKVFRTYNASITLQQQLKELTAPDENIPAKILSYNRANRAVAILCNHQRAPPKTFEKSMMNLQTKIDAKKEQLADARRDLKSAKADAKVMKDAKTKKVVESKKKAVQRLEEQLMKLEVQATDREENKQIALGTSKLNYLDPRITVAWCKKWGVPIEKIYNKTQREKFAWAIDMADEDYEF
Procedure, shortened: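 Recombinant human topoisomerase I (expressed in E. coli) was incubated with end-labeled plasmid YEpG DNA and drug for 30 min at 37 °C. Drug was given as 10-fold serial dilutions from 0.01 to 10 µg/mL. Fragments were separated on gels and autoradiographed, typically with 24 h exposure. Cleavage was scored from the strongest specific band and expressed as concentration relative to reference compound (set to 1) giving equal cleavage.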

RPMI 8402 = assay: Cytotoxicity using human lymphoblast RPMI 8402 cells.; assay type: functional, cell-based
Procedure, shortened: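 Human lymphoblast RPMI 8402 cells were grown in suspension at 37 °C, 5% CO2, in RPMI with 10% heat-inactivated FBS, 2 mM L-glutamine, penicillin 100 U/mL and streptomycin 0.1 mg/mL. Cells were seeded at 2000/well and exposed continuously to a range of drug concentrations for 4 days, then read by MTT assay. A no-drug control was included, and each assay was run at least twice in six replica wells.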

| REC [1] | SMILES | IC50 (RPMI 8402) |
| --- | --- | --- |
| > 1000 | c1ccc2cc3[nH]c(-c4ccc5[nH]c(-c6ccc7[nH]cnc7c6)nc5c4)nc3cc2c1 | > 100000 nM |
| 0.5 | CCCc1nc2cc(-c3nc4cc(-c5nc6cc(-c7ccccc7)ccc6[nH]5)ccc4[nH]3)ccc2[nH]1 | 60 nM |
| 20 | c1ccc(-c2ccc3[nH]c(-c4ccc5[nH]c(-c6ccc7[nH]c(-c8ccccc8)nc7c6)nc5c4)nc3c2)cc1 | 60 nM |
| 1 | CCc1nc2cc(-c3nc4cc(-c5nc6cc(-c7ccccc7)ccc6[nH]5)ccc4[nH]3)ccc2[nH]1 | 110 nM |
| 2 | Clc1ccc(-c2ccc3[nH]c(-c4ccc5[nH]c(-c6ccc7[nH]cnc7c6)nc5c4)nc3c2)cc1 | 90 nM |
| 1 | c1ccc(-c2ccc3[nH]c(-c4ccc5[nH]c(-c6ccc7[nH]cnc7c6)nc5c4)nc3c2)cc1 | – |
| 1 | c1ccc2cc(-c3ccc4[nH]c(-c5ccc6[nH]c(-c7ccc8[nH]cnc8c7)nc6c5)nc4c3)ccc2c1 | 80 nM |
| 5 | c1ccc(-c2cccc3[nH]c(-c4ccc5[nH]c(-c6ccc7[nH]cnc7c6)nc5c4)nc23)cc1 | 7000 nM |
| 2 | c1ccc2c(-c3ccc4[nH]c(-c5ccc6[nH]c(-c7ccc8[nH]cnc8c7)nc6c5)nc4c3)cccc2c1 | 2100 nM |
| 0.5 | COc1ccc(-c2ccc3[nH]c(-c4ccc5[nH]c(-c6ccc7[nH]cnc7c6)nc5c4)nc3c2)cc1 | 90 nM |
| 2 | Cc1nc2cc(-c3nc4cc(-c5nc6cc(-c7ccccc7)ccc6[nH]5)ccc4[nH]3)ccc2[nH]1 | 110 nM |
| 1 | c1ccc2c(c1)ccc1[nH]c(-c3ccc4[nH]c(-c5ccc6[nH]cnc6c5)nc4c3)nc12 | 25000 nM |
| 20 | COc1ccc(-c2nc3cc(-c4nc5cc(-c6nc7cc(-c8ccccc8)ccc7[nH]6)ccc5[nH]4)ccc3[nH]2)cc1 | 380 nM |
| 0.05 | CC(C)c1nc2cc(-c3nc4cc(-c5nc6cc(-c7ccccc7)ccc6[nH]5)ccc4[nH]3)ccc2[nH]1 | 60 nM |
